From ChEMBL document CHEMBL1127785, “[[omega-(Heterocyclylamino)alkoxy]benzyl]-2,4-thiazolidinediones as potent antihyperglycemic agents” (1994)
The source made the active and inactive calls. The rule behind the calls is not given here.

Experiments:
Mus musculus [1] = assay: Percent reduction in area under glucose tolerance curve (AUC) was determined at 30 umol/kg dose of diet in mice; type: functional
Procedure, shortened: (§1)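 C57 Bl/6 ob/ob mice, 9–10 weeks old at purchase, 6–8 per group, kept at 26 ± 2 °C on a 12 h light/dark cycle. Compound was mixed into powdered diet, given fresh daily for 8 days. Mice were then fasted 5 h and given oral glucose 3 g/kg. Tail blood glucose was measured at 0, 45, 90 and 135 min by hexokinase/G6PDH. Read-out is % AUC reduction vs controls (trapezoid rule), Student's t-test.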

Mus musculus [2] = assay: Percent reduction in area under glucose tolerance curve at 100 uM/kg dose in diet of mice.; type: functional; procedure, shortened: as §1
Mus musculus [3] = assay: Percent reduction in area under glucose tolerance curve at 300 uM/kg dose in diet of mice.; type: functional; procedure, shortened: as §1
Mus musculus [4] = assay: Percent reduction in area under glucose tolerance curve (AUC) was determined at 1000 umol/kg dose of diet in mice; IA = No significant activity; type: functional, organism-based; procedure, shortened: as §1
Mus musculus [5] = assay: Percent reduction in area under glucose tolerance curve (AUC) was determined at 100 umol/kg dose of diet in mice; IA = No significant activity; type: functional, organism-based; procedure, shortened: as §1
Mus musculus [6] = assay: Percent reduction in area under glucose tolerance curve (AUC) was determined at 30 umol/kg dose of diet in mice; IA = No significant activity; type: functional, organism-based; procedure, shortened: as §1
Mus musculus [7] = assay: Percent reduction in area under glucose tolerance curve (AUC) was determined at 300 umol/kg dose of diet in mice; IA = No significant activity; type: functional, organism-based; procedure, shortened: as §1
Mus musculus [8] = assay: Percent reduction in area under glucose tolerance curve (AUC) was determined at 3 umol/kg dose of diet in mice; IA = No significant activity; type: functional, organism-based; procedure, shortened: as §1
Mus musculus [9] = assay: Percent reduction in area under glucose tolerance curve (AUC) was determined at 10 umol/kg dose of diet in mice; type: functional; procedure, shortened: as §1
Mus musculus [10] = assay: Percent reduction in area under glucose tolerance curve (AUC) was determined at 10 umol/kg dose of diet in mice; IA = No significant activity; type: functional, organism-based; procedure, shortened: as §1
Mus musculus [11] = assay: Percent reduction in area under glucose tolerance curve (AUC) was determined at 1000 umol/kg dose of diet in mice; type: functional; procedure, shortened: as §1

Cc1ccc(N(C)CCOc2ccc(CC3SC(=O)NC3=O)cc2)nc1 (centres undefined)
Reduction (Mus musculus [1]): 18%
Reduction (Mus musculus [2]): 19%
Reduction (Mus musculus [3]): 35%

CN(CCOc1ccc(C2SC(=O)NC2=O)cc1)c1nc2ccccc2o1 (centres undefined)
Reduction (Mus musculus [4]): inactive

CC(COc1ccc(CC2SC(=O)NC2=O)cc1)N(C)c1nc2ccccc2o1 (centres undefined)
Reduction (Mus musculus [3]): 38%
Reduction (Mus musculus [5]): Not significant

CN(CCOc1ccc(CC2SC(=O)NC2=O)cc1)c1ncccc1Cl (centres undefined)
Reduction (Mus musculus [1]): 15%
Reduction (Mus musculus [3]): 40%

CN(CCOc1ccc(CC2SC(=O)NC2=O)cc1)c1ccc(N)cn1 (centres undefined)
Reduction (Mus musculus [6]): Not significant

COc1ccc(NC(=O)NCCOc2ccc(CC3SC(=O)NC3=O)cc2)cc1 (centres undefined)
Reduction (Mus musculus [7]): Not significant

CN(CC(O)COc1ccc(CC2SC(=O)NC2=O)cc1)c1nc2ccccc2o1 (centres undefined)
Reduction (Mus musculus [5]): Not significant

CC(CN(C)c1nc2ccccc2o1)Oc1ccc(CC2SC(=O)NC2=O)cc1 (centres undefined)
Reduction (Mus musculus [7]): Not significant

COc1cccc(N(C)CCOc2ccc(CC3SC(=O)NC3=O)cc2)n1 (centres undefined)
Reduction (Mus musculus [6]): Not significant
Reduction (Mus musculus [3]): 35%

CN(CCOc1ccc(CC2SC(=O)NC2=O)cc1)C(=O)Nc1ccccc1 (centres undefined)
Reduction (Mus musculus [3]): 27%

CN(CCOc1ccc(/C=C2\SC(=O)NC2=O)cc1)c1nc2ccccc2o1
Reduction (Mus musculus [3]): 30%

CN(CC(Oc1ccc(CC2SC(=O)NC2=O)cc1)c1ccccc1)c1nc2ccccc2o1 (centres undefined)
Reduction (Mus musculus [6]): Not significant

O=C1NC(=O)C(Cc2ccc(OCCN(Cc3ccccc3)c3nc4ccccc4s3)cc2)S1 (centres undefined)
Reduction (Mus musculus [3]): 56%
Reduction (Mus musculus [5]): Not significant

CN(CCOc1ccc(CC2SC(=O)NC2=O)cc1)/C(=N/c1ccccc1)NC#N (centres undefined)
Reduction (Mus musculus [7]): Not significant

CN(CCOc1ccc(CC2SC(=O)NC2=O)cc1)c1nc2ccccc2s1 (centres undefined)
Reduction (Mus musculus [2]): 51%
Reduction (Mus musculus [3]): 66%
Reduction (Mus musculus [8]): Not significant
Reduction (Mus musculus [9]): 36%

CN(CCOc1ccc(CC2SC(=O)NC2=O)cc1)c1nccs1 (centres undefined)
Reduction (Mus musculus [2]): 58%
Reduction (Mus musculus [10]): Not significant

O=C1NC(=O)C(Cc2ccc(OCCNc3ncccn3)cc2)S1 (centres undefined)
Reduction (Mus musculus [1]): 15%

CC(=O)N(CCOc1ccc(CC2SC(=O)NC2=O)cc1)c1ncccn1 (centres undefined)
Reduction (Mus musculus [1]): 19%

CN(CCOc1ccc(CC2SC(=O)NC2=O)cc1)c1ccc(Cl)cn1 (centres undefined)
Reduction (Mus musculus [6]): Not significant
Reduction (Mus musculus [3]): 44%

CN(CCCCOc1ccc(CC2SC(=O)NC2=O)cc1)c1nc2ccccc2o1 (centres undefined)
Reduction (Mus musculus [6]): Not significant
Reduction (Mus musculus [3]): 25%

Cc1cccc(N(C)CCOc2ccc(CC3SC(=O)NC3=O)cc2)n1 (centres undefined)
Reduction (Mus musculus [6]): Not significant
Reduction (Mus musculus [3]): 33%

O=C1NC(=O)C(Cc2ccc(OCCNC(=S)Nc3ccccc3)cc2)S1 (centres undefined)
Reduction (Mus musculus [6]): Not significant
Reduction (Mus musculus [11]): 43%
Reduction (Mus musculus [2]): 10%

CN1C(=O)SC(Cc2ccc(OCCN(C)c3nc4ccccc4o3)cc2)C1=O (centres undefined)
Reduction (Mus musculus [11]): 42%
Reduction (Mus musculus [5]): Not significant

CC(C)N(CCOc1ccc(CC2SC(=O)NC2=O)cc1)c1nc2ccccc2o1 (centres undefined)
Reduction (Mus musculus [2]): 20%

CN(CCSc1ccc(CC2SC(=O)NC2=O)cc1)c1nc2ccccc2o1 (centres undefined)
Reduction (Mus musculus [2]): 20%

CN(CCOc1ccc(CC2SC(=O)NC2=O)cc1)c1ncc(-c2ccccc2)o1 (centres undefined)
Reduction (Mus musculus [1]): 22%
Reduction (Mus musculus [9]): 20%

CN(CCOc1ccc(CC2OC(=O)NC2=O)cc1)c1nc2ccccc2o1 (centres undefined)
Reduction (Mus musculus [6]): Not significant
Reduction (Mus musculus [11]): 52%
Reduction (Mus musculus [2]): 23%
Reduction (Mus musculus [3]): 41%

CN(CCOc1ccc(/C=C2\SC(=O)NC2=O)cc1)c1ccccn1
Reduction (Mus musculus [6]): inactive
Reduction (Mus musculus [3]): 47%
